Converted amounts (≈) assume the structure as drawn.
Legend:
Type in all cases: functional
[1] = tested on: Aspergillus flavus; test: Antifungal activity against Aspergillus flavus NCIM 524 at MIC after 3 to 4 days by agar well diffusion method
Outline: (§1)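 Sabouraud agar (peptone, D-glucose, agar; pH 5.7) seeded with spore suspension made by transferring a loopful of fungus to 3 mL normal saline. Excess decanted, plates dried 1 h at 37 °C. Compounds in DMSO at MIC added to punched wells; DMSO control. Triplicate plates kept 3–4 days at 37 °C.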

[2] = tested on: Talaromyces marneffei; test: Antifungal activity against recultured Penicillium marneffei at MIC after 3 to 4 days by agar well diffusion method; outline: as §1
[3] = tested on: Staphylococcus aureus; test: Antibacterial activity against Staphylococcus aureus ATCC 25923 at MIC after 3 to 4 days by agar well diffusion method
[4] = tested on: Trichophyton mentagrophytes; test: Antifungal activity against recultured Trichophyton mentagrophytes at MIC after 3 to 4 days by agar well diffusion method; outline: as §1
[5] = tested on: Trichophyton mentagrophytes; test: Antifungal activity against recultured Trichophyton mentagrophytes by serial plate dilution method
[6] = tested on: Talaromyces marneffei; test: Antifungal activity against recultured Penicillium marneffei by serial plate dilution method
[7] = tested on: Klebsiella pneumoniae; test: Antibacterial activity against recultured Klebsiella pneumoniae after 16 to 18 hrs by serial plate dilution method
Outline: (§2)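 Drug serially diluted in Mueller–Hinton broth in tubes, adjusted to pH 5.0 with phosphate buffer. Inoculated with standardized bacterial suspension and incubated 16–18 h at 37 °C. MIC taken as lowest concentration with no visible growth.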

[8] = tested on: Aspergillus fumigatus; test: Antifungal activity against Aspergillus fumigatus NCIM 902 by serial plate dilution method
[9] = tested on: Escherichia coli; test: Antibacterial activity against Escherichia coli ATCC 25922 after 16 to 18 hrs by serial plate dilution method; outline: as §2
[10] = tested on: Staphylococcus aureus; test: Antibacterial activity against Staphylococcus aureus ATCC 25923 after 16 to 18 hrs by serial plate dilution method; outline: as §2
[11] = tested on: Aspergillus fumigatus; test: Antifungal activity against Aspergillus fumigatus NCIM 902 at MIC after 3 to 4 days by agar well diffusion method; outline: as §1
[12] = tested on: Aspergillus flavus; test: Antifungal activity against Aspergillus flavus NCIM 524 by serial plate dilution method
[13] = tested on: Pseudomonas aeruginosa; test: Antibacterial activity against Pseudomonas aeruginosa ATCC 27853 at MIC after 3 to 4 days by agar well diffusion method
[14] = tested on: Klebsiella pneumoniae; test: Antibacterial activity against recultured Klebsiella pneumoniae at MIC after 3 to 4 days by agar well diffusion method
[15] = tested on: Escherichia coli; test: Antibacterial activity against Escherichia coli ATCC 25922 at MIC after 3 to 4 days by agar well diffusion method
[16] = tested on: Pseudomonas aeruginosa; test: Antibacterial activity against Pseudomonas aeruginosa ATCC 27853 after 16 to 18 hrs by serial plate dilution method; outline: as §2

Row | Structure (SMILES) | inhibition zone (IZ) [1] | inhibition zone (IZ) [2] | inhibition zone (IZ) [3] | inhibition zone (IZ) [4] | MIC [5] | MIC [6] | MIC [7] | MIC [8] | MIC [9] | MIC [10] | inhibition zone (IZ) [11] | MIC [12] | inhibition zone (IZ) [13] | inhibition zone (IZ) [14] | inhibition zone (IZ) [15] | MIC [16]
1 | FC(F)(F)c1cccc2c(N3CCC(N4CCOCC4)CC3)c(-c3nnc(S)n3-c3ccccc3)cnc12 | 16 mm | 16 mm | 16 mm | 20 mm | 6.25 mg/L (≈ 11.6 µM) | 6.25 mg/L (≈ 11.6 µM) | 6.25 mg/L (≈ 11.6 µM) | 6.25 mg/L (≈ 11.6 µM) | 6.25 mg/L (≈ 11.6 µM) | 6.25 mg/L (≈ 11.6 µM) | 16 mm | 6.25 mg/L (≈ 11.6 µM) | 16 mm | 16 mm | 20 mm | 6.25 mg/L (≈ 11.6 µM)
2 | FC(F)(F)c1cccc2c(N3CCOCC3)c(-c3nnc(S)n3-c3ccccc3)cnc12 | 16 mm | 16 mm | 16 mm | 20 mm | 6.25 mg/L (≈ 13.7 µM) | 6.25 mg/L (≈ 13.7 µM) | 6.25 mg/L (≈ 13.7 µM) | 6.25 mg/L (≈ 13.7 µM) | 6.25 mg/L (≈ 13.7 µM) | 6.25 mg/L (≈ 13.7 µM) | 16 mm | 6.25 mg/L (≈ 13.7 µM) | 16 mm | 16 mm | 20 mm | 6.25 mg/L (≈ 13.7 µM)
3 | COCCn1c(S)nnc1-c1cnc2c(C(F)(F)F)cccc2c1N1CCC(CCCO)CC1 | <10 mm | <10 mm | 16 mm | <10 mm | 50 mg/L (≈ 101 µM) | 50 mg/L (≈ 101 µM) | 50 mg/L (≈ 101 µM) | 50 mg/L (≈ 101 µM) | 6.25 mg/L (≈ 12.6 µM) | 6.25 mg/L (≈ 12.6 µM) | <10 mm | 50 mg/L (≈ 101 µM) | <10 mm | <10 mm | 20 mm | 50 mg/L (≈ 101 µM)
4 | COCCn1c(S)nnc1-c1cnc2c(C(F)(F)F)cccc2c1NC1CCCCC1 | 16 mm | 16 mm | 16 mm | 20 mm | 6.25 mg/L (≈ 13.8 µM) | 6.25 mg/L (≈ 13.8 µM) | 6.25 mg/L (≈ 13.8 µM) | 6.25 mg/L (≈ 13.8 µM) | 6.25 mg/L (≈ 13.8 µM) | 6.25 mg/L (≈ 13.8 µM) | 16 mm | 6.25 mg/L (≈ 13.8 µM) | 16 mm | 16 mm | 20 mm | 6.25 mg/L (≈ 13.8 µM)
5 | COCCn1c(S)nnc1-c1cnc2c(C(F)(F)F)cccc2c1NC1CC1 | 16 mm | 16 mm | 16 mm | 20 mm | 6.25 mg/L (≈ 15.3 µM) | 6.25 mg/L (≈ 15.3 µM) | 6.25 mg/L (≈ 15.3 µM) | 6.25 mg/L (≈ 15.3 µM) | 6.25 mg/L (≈ 15.3 µM) | 6.25 mg/L (≈ 15.3 µM) | 16 mm | 6.25 mg/L (≈ 15.3 µM) | 16 mm | 16 mm | 20 mm | 6.25 mg/L (≈ 15.3 µM)
6 | CC(C)(C)CCNc1c(-c2nnc(S)n2-c2ccccc2)cnc2c(C(F)(F)F)cccc12 | 16 mm | 16 mm | 16 mm | 20 mm | 6.25 mg/L (≈ 13.3 µM) | 6.25 mg/L (≈ 13.3 µM) | 6.25 mg/L (≈ 13.3 µM) | 6.25 mg/L (≈ 13.3 µM) | 6.25 mg/L (≈ 13.3 µM) | 6.25 mg/L (≈ 13.3 µM) | 16 mm | 6.25 mg/L (≈ 13.3 µM) | 16 mm | 16 mm | 20 mm | 6.25 mg/L (≈ 13.3 µM)
7 | Oc1c(-c2nnc(S)n2-c2ccccc2)cnc2c(C(F)(F)F)cccc12 | 16 mm | 16 mm | 16 mm | 20 mm | 6.25 mg/L (≈ 16.1 µM) | 6.25 mg/L (≈ 16.1 µM) | 6.25 mg/L (≈ 16.1 µM) | 6.25 mg/L (≈ 16.1 µM) | 6.25 mg/L (≈ 16.1 µM) | 6.25 mg/L (≈ 16.1 µM) | 16 mm | 6.25 mg/L (≈ 16.1 µM) | 16 mm | 16 mm | 20 mm | 6.25 mg/L (≈ 16.1 µM)
8 | FC(F)(F)c1cccc2c(N3CCOCC3)c(-c3nnc(S)n3Cc3ccccc3)cnc12 | 10 mm | 10 mm | 16 mm | 16 mm | 12.5 mg/L (≈ 26.5 µM) | 12.5 mg/L (≈ 26.5 µM) | 50 mg/L (≈ 106 µM) | 12.5 mg/L (≈ 26.5 µM) | 12.5 mg/L (≈ 26.5 µM) | 6.25 mg/L (≈ 13.3 µM) | 10 mm | 12.5 mg/L (≈ 26.5 µM) | <10 mm | <10 mm | 16 mm | 50 mg/L (≈ 106 µM)
9 | CC(C)(C)CCNc1c(-c2nnc(S)n2Cc2ccccc2)cnc2c(C(F)(F)F)cccc12 | 10 mm | 10 mm | 10 mm | 16 mm | 12.5 mg/L (≈ 25.7 µM) | 12.5 mg/L (≈ 25.7 µM) | 12.5 mg/L (≈ 25.7 µM) | 12.5 mg/L (≈ 25.7 µM) | 12.5 mg/L (≈ 25.7 µM) | 12.5 mg/L (≈ 25.7 µM) | 10 mm | 12.5 mg/L (≈ 25.7 µM) | 10 mm | 12 mm | 16 mm | 12.5 mg/L (≈ 25.7 µM)
10 | COCCn1c(S)nnc1-c1cnc2c(C(F)(F)F)cccc2c1N1CC(C)OC(C)C1 (centres undefined) | 16 mm | 16 mm | 16 mm | 20 mm | 6.25 mg/L (≈ 13.4 µM) | 6.25 mg/L (≈ 13.4 µM) | 6.25 mg/L (≈ 13.4 µM) | 6.25 mg/L (≈ 13.4 µM) | 6.25 mg/L (≈ 13.4 µM) | 6.25 mg/L (≈ 13.4 µM) | 16 mm | 6.25 mg/L (≈ 13.4 µM) | 16 mm | 16 mm | 20 mm | 6.25 mg/L (≈ 13.4 µM)
11 | COCCn1c(S)nnc1-c1cnc2c(C(F)(F)F)cccc2c1O | 16 mm | 16 mm | 16 mm | 20 mm | 6.25 mg/L (≈ 16.9 µM) | 6.25 mg/L (≈ 16.9 µM) | 6.25 mg/L (≈ 16.9 µM) | 6.25 mg/L (≈ 16.9 µM) | 6.25 mg/L (≈ 16.9 µM) | 6.25 mg/L (≈ 16.9 µM) | 16 mm | 6.25 mg/L (≈ 16.9 µM) | 16 mm | 16 mm | 20 mm | 6.25 mg/L (≈ 16.9 µM)
12 | FC(F)(F)c1cccc2c(Cl)c(-c3nnc(S)n3Cc3ccccc3)cnc12 | <10 mm | <10 mm | <10 mm | <10 mm | 50 mg/L (≈ 119 µM) | 50 mg/L (≈ 119 µM) | 50 mg/L (≈ 119 µM) | 50 mg/L (≈ 119 µM) | 50 mg/L (≈ 119 µM) | 50 mg/L (≈ 119 µM) | <10 mm | 50 mg/L (≈ 119 µM) | <10 mm | <10 mm | <10 mm | 50 mg/L (≈ 119 µM)
13 | FC(F)(F)c1cccc2c(N3CCN(C4CCCCC4)CC3)c(-c3nnc(S)n3Cc3ccccc3)cnc12 | <10 mm | <10 mm | 16 mm | <10 mm | 50 mg/L (≈ 90.5 µM) | 50 mg/L (≈ 90.5 µM) | 50 mg/L (≈ 90.5 µM) | 50 mg/L (≈ 90.5 µM) | 50 mg/L (≈ 90.5 µM) | 6.25 mg/L (≈ 11.3 µM) | <10 mm | 50 mg/L (≈ 90.5 µM) | <10 mm | <10 mm | <10 mm | 50 mg/L (≈ 90.5 µM)
14 | COCCn1c(S)nnc1-c1cnc2c(C(F)(F)F)cccc2c1Cl | 10 mm | 10 mm | 10 mm | 10 mm | 12.5 mg/L (≈ 32.2 µM) | 12.5 mg/L (≈ 32.2 µM) | 12.5 mg/L (≈ 32.2 µM) | 12.5 mg/L (≈ 32.2 µM) | 6.25 mg/L (≈ 16.1 µM) | 12.5 mg/L (≈ 32.2 µM) | 10 mm | 12.5 mg/L (≈ 32.2 µM) | 10 mm | 12 mm | 16 mm | 12.5 mg/L (≈ 32.2 µM)
